Data as given in ChEMBL document CHEMBL1159098, “A new series of flavones, thioflavones, and flavanones as selective monoamine oxidase-B inhibitors” (Bioorg Med Chem, 2010).

How the values were obtained:
[1] = molecular target: T1, Amine oxidase [flavin-containing] A (Homo sapiens, UniProt P21397); test: Inhibition of human recombinant MAOA expressed in BTI-TN-5B1-4 cells at 100 uM by para-tyramine oxidation assay; format: cell-based; details: for inhibition (INH): human, bti-tn-5b1-4, 100 µM; for inhibition at 100 µM: BTI-TN-5B1-4, human
T1 sequence (P21397 whole entry): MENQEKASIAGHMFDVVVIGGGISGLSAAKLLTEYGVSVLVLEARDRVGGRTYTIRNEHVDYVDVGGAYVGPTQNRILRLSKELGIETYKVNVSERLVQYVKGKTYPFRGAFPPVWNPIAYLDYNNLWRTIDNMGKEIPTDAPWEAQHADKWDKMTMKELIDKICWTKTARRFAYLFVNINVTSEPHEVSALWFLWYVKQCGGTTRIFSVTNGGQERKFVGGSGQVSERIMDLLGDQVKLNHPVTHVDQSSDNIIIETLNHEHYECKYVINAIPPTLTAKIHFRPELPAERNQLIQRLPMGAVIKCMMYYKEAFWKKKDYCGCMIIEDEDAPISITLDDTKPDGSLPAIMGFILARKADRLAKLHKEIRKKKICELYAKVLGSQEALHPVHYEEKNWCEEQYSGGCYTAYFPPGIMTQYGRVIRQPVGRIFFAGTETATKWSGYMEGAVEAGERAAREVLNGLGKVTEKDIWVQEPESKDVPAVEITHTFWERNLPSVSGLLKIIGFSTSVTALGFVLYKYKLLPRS

[2] = molecular target: T2, Amine oxidase [flavin-containing] B (Homo sapiens, UniProt P27338); format: cell-based, BTI-TN-5B1-4
T2 sequence (P27338 whole entry): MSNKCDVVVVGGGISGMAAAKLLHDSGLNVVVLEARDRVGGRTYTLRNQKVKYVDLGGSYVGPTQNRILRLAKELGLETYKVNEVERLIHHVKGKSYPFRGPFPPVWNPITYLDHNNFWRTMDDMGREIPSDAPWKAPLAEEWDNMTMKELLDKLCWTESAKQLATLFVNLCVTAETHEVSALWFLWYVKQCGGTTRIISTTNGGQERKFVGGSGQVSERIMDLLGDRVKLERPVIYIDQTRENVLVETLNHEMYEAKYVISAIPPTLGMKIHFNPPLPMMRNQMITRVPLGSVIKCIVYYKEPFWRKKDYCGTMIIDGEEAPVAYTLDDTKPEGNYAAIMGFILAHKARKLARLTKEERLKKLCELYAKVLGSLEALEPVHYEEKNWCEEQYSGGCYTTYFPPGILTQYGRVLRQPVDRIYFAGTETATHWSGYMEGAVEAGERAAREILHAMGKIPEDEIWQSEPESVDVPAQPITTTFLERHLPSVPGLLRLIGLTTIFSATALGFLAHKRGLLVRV

[3] = organism: Homo sapiens; test: Selectivity for human MAOB over human MAOA
Method in brief: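 Selectivity index = IC50(hMAO-A)/IC50(hMAO-B), both from Amplex Red/p-tyramine fluorimetric assays on insect-cell recombinant enzymes.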

SMILES	inhibition (INH) [1]	IC50 [2]	Ratio IC50 [3]	inhibition at 100 µM [1]
COc1ccc(C2CC(=O)c3ccccc3O2)cc1 (racemic)	Not Active	2200 nM	> 45	–
COc1ccc(-c2cc(=S)c3ccc(OC)cc3o2)cc1	Not Active	3340 nM	> 30	–
O=C1CC(c2ccccc2)Oc2ccccc21 (racemic) [FLAVANONE]	Not Active	2870 nM	> 35	–
Cc1ccc(-c2cc(=S)c3ccc(C)cc3o2)cc1	Not Active	6720 nM	> 15	–
O=c1cc(-c2ccc(F)cc2)oc2cc(F)ccc12	Not Active	–	–	–
COc1ccc(C2CC(=O)c3ccc(C)cc3O2)cc1 (racemic)	Not Active	3350 nM	> 30	–
Cc1ccc(-c2cc(=O)c3ccccc3o2)cc1	Not Active	2380 nM	> 42	–
COc1ccc(-c2cc(=O)c3ccc(OC)cc3o2)cc1 [4,7-DIMETHOXYFLAVONE]	Not Active	49700 nM	> 2	–
COc1ccc2c(=S)cc(-c3ccc(C)cc3)oc2c1	–	7610 nM	> 13	40%
Cc1ccc(-c2cc(=O)c3ccc(F)cc3o2)cc1	Not Active	4330 nM	> 23	–
COc1ccc2c(=O)cc(-c3ccc(C)cc3)oc2c1	Not Active	11300 nM	> 8.8	–
COc1ccc2c(=O)cc(-c3ccc(F)cc3)oc2c1	Not Active	5140 nM	> 19	–
Cc1ccc2c(c1)OC(c1ccccc1)CC2=O (racemic)	Not Active	3620 nM	> 28	–
COc1ccc(-c2cc(=O)c3ccccc3o2)cc1 [4'-METHOXYFLAVONE]	–	27900 nM	> 3.6	40%
COc1ccc(C2CC(=O)c3ccc(OC)cc3O2)cc1 (racemic) [LIQUIRITIGENIN DIMETHYL ETHER]	Not Active	7180 nM	> 14	–
Cc1ccc(C2CC(=O)c3ccccc3O2)cc1 (racemic)	Not Active	2070 nM	> 48	–

Other lines, results leading:

inhibition (INH) [1]	IC50 [2]	Ratio IC50 [3]	inhibition at 100 µM [1]	SMILES
Not Active	160 nM	> 625	–	Cc1ccc(C2CC(=O)c3ccc(F)cc3O2)cc1 (racemic)
Not Active	1470 nM	> 68	–	COc1ccc2c(c1)OC(c1ccccc1)CC2=O (racemic)
Not Active	670 nM	> 149	–	O=C1CC(c2ccc(F)cc2)Oc2cc(F)ccc21 (racemic)
Not Active	170 nM	> 588	–	COc1ccc2c(c1)OC(c1ccc(F)cc1)CC2=O (racemic)
Not Active	160 nM	> 625	–	COc1ccc2c(c1)O[C@H](c1ccc(F)cc1)CC2=O
Not Active	530 nM	> 189	–	Cc1ccc([C@H]2CC(=O)c3ccc(C)cc3O2)cc1
Not Active	170 nM	> 588	–	COc1ccc(C2CC(=O)c3ccc(F)cc3O2)cc1 (racemic)
Not Active	590 nM	> 169	–	Cc1ccc([C@@H]2CC(=O)c3ccc(C)cc3O2)cc1
Not Active	500 nM	> 200	–	Cc1ccc(C2CC(=O)c3ccc(C)cc3O2)cc1 (racemic)
Not Active	200 nM	> 500	–	COc1ccc2c(c1)O[C@@H](c1ccc(F)cc1)CC2=O
–	1340 nM	> 75	40%	COc1ccc(-c2cc(=O)c3ccc(F)cc3o2)cc1
